Compound activity: PubChem BioAssay, several laboratories
The full list was thinned out, with hits kept by preference.
T cruzi repl = T. cruzi replication inhibition. T. cruzi beta-gal in NIH3T3, luminescence, 90 h. inhibition, % (test concentration not listed). 1.4% of 300,000 active;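 active = mean inhibition across valid replicates above about 55%, limit read from the data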;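 note: signal also drops with host cell toxicity which is not excluded here; 0% = plate median of DMSO wells and 100% = zero luminescence signal; higher percent means less beta-gal luminescence so fewer parasites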
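System – NIH/3T3 host cells with β-galactosidase reporter T. cruzi · Doses – single 50 nL compound addition per well in DMSO · Reagent – 5000 T. cruzi trypomastigotes/well · Medium – Low-serum DMEM with 2% FBS · Timing – ≥90 h infection period, 3 h prior cell attachment · Evaluation – parasite load inhibition, % · Technique – GalScreen luminescence, 60 min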
CHOP UPR activ = apoptotic UPR (CHOP) activation | 0.34% of 330,000 active | CHO-CHOP luciferase reporter, luminescence; percent of tunicamycin response over DMSO baseline | AID 449763 | activation, % at 10 µM;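 active = at 10 µM dose, activation of 40% or more, normalized to positive control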;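 note: 100% = tunicamycin at 10 µg/mL and 0% = DMSO alone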
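Dosing – one dose, 10 µM in 0.5% DMSO · System – CHO-CHOP cells, stable luciferase reporter of PERK-eIF2a-CHOP signalling · Input – 500 cells/well · Control set – tunicamycin 10 µg/mL final as positive, DMSO-only wells as negative · Timing – 6 h compound treatment, 37 °C · Measure – % activation vs tunicamycin · Technique – luminescence read with Steady-Glo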
Dynein transport = dynein cargo transport inhibition | 3617.4 mouse cells, GR-EGFP nuclear translocation imaging; test concentration mostly 20 µM; stimulated with dexamethasone, 1 µM; stronger effect = lower value | z-score, hits read low | 0.47% of 220,000 active | AID 1381;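 active = plate z-score of nuclear minus cytoplasmic receptor signal below a set negative limit, without overly bright fluorescence or cell loss, cut at about -3.5 in these data, passing the limit was not always enough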;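 note: z-score of nuclear minus cytoplasmic ring GR-EGFP intensity difference per well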
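Buffer or medium: tet-free, stripped-serum medium; Also added: dexamethasone, 1.0 µM final; Technique: high-content fluorescence imaging after fixation; Times: 48 h induction, 1 h compound, 30 min dex at 37 °C; Read-out: per-cell GR-EGFP intensity, nucleus versus surrounding cytoplasmic ring, well-averaged.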
Lmaj promast = Leishmania major promastigote growth inhibition; Leishmania major promastigotes, resazurin fluorescence viability; inhibition, % at 10 µM; 9% of 200,000 active; AID 1063; in the data active = inhibition above about 50%;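 note: promastigotes grown with compound for 44 hours at 28 °C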
XBP1 UPR activ = activators of adaptive arm of unfolded protein response (XBP1) | CHO-XBP1 luciferase reporter, IRE1-XBP1 UPR activation, luminescence; percent of tunicamycin response, DMSO as zero | activation, % at 20 µM | 0.33% of 330,000 active | AID 463104;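 active = versus positive control, 20 µM dose yields 30% or more activation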;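 note: 100% = tunicamycin at 10 µg/mL and 0% = DMSO only wells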
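Signal: luciferase luminescence; Assay system: CHO-XBP1 luciferase reporter cells; Amount: one thousand reporter cells per well; Dosing: 20 µM single concentration, DMSO 1%; Benchmarks: high control tunicamycin 10 µg/mL final, low control DMSO vehicle only; Schedule: 6 h compound exposure at 37 °C, 5% CO2; Evaluation: percent activation relative to tunicamycin reference.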
CHOP inhibitor = CHOP inhibition in unfolded protein response; 3.8% of 220,000 active; inhibition, % at 10 µM; CHO-K1 CHOP-promoter luciferase, tunicamycin-induced, 15-18 h;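 active = compounds that reduced the stress-induced luciferase reporter signal by more than about 70% of percent inhibition, limit read from the data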;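 note: 0% = tunicamycin plus vehicle and 100% = wells without tunicamycin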
An asterisk follows results filed as active; ? = inconclusive; . = not tested or not shown.

SMILES	T cruzi repl	CHOP UPR activ	Dynein transport	Lmaj promast	XBP1 UPR activ	CHOP inhibitor
CCNC(=S)N/N=C/c1cc(C)n(-c2ccc(Cl)cc2)c1C	-1	7	-0.49	28	16	7
Cc1ccc2c(c1)c1ccc3c(c1n2C)C(=O)C=CC3=O	.	-9	-6.9*	.	-10	106*
Cc1nn(-c2ccccc2)c(Cl)c1/C=N/Nc1nc2ccccc2n1C	55*	14	-0.55	52*	3	14
Nc1nc2ccccc2n1/N=C/c1cccnc1	8	-1	-0.31	21	-2	8
Cc1ccc(C2=NN(CCC(=O)NCc3ccc4c(c3)OCO4)C(=O)CC2)cc1	5	1	-0.51	42	0	43
O=C(NC1CCN(C(=O)c2cccs2)CC1)c1ccccc1	-18	0	-0.015	.	-4	15
COc1ccc(NC(=O)CSc2nnnn2C)cc1S(=O)(=O)N1CCCCC1	.	-2	.	.	-1	.
CC(C)C(O)(C#CCN1CCCCCC1)c1ccccc1 (configuration not stated)	-37	-2	0.78	83*	-3	4
COc1ccc(-c2nn(-c3ccccc3)cc2/C=C2/SC(=S)N(Cc3ccco3)C2=O)c(C)c1	9	2	-0.68	20	-1	-23
c1ccc(C(c2ccccc2)c2noc(CN3CCN(C4CCCC4)CC3)n2)cc1	43	-1	0.099	84*	-2	9
CC1CCN(c2cc(N3CCN(C(=O)c4ccc(F)c(F)c4)CC3)c([N+](=O)[O-])cc2F)CC1	5	2	0.31	3	-2	54
CCOC(=O)C1CCCN(C(=O)c2cnn3c(C(F)(F)F)cc(-c4ccccc4)nc23)C1 (configuration not stated)	-3	0	0.65	52*	-1	25
CCCCCCSc1ccc(-c2nc3ccc(C)cn3c2NCc2ccccc2)cc1	13	2	.	.	-4	.
Cc1cc(/C=C2/SC(=S)N(c3cccc(Cl)c3)C2=O)c(C)n1-c1cccnc1	21	17	-0.79	46	1	.
Cc1noc(C)c1S(=O)(=O)N1CCN(C(c2ccccc2)c2ccc(Cl)cc2)CC1 (configuration not stated)	50	-1	2.1	71*	0	35
CC(=O)Nc1ccc(NC(=O)C2CCCN2/C=C/C(=O)C(F)(F)F)cc1 (configuration not stated)	-1	0	0.058	1	3	25
COc1ccc(Cl)cc1C(=O)N(Cc1nc(-c2cccc(C)c2)no1)C(C)C	27	-1	0.62	85*	-7	64
S=C(Nc1ccccc1Cl)N(Cc1ccccc1)Cc1cccnc1	62*	0	-0.56	91*	1	22
CCOC(=O)c1ccc(N2CCOCC2)c(NC(=O)c2ccc3c(c2)OCO3)c1	4	-2	.	.	0	.
Cc1ccccc1-c1cc(C(=O)Nc2nc3c(s2)CCCC3)c2ccccc2n1	?	-1	-0.15	65*	-1	9
Cc1cc(O)c(Sc2ncn[nH]2)cc1NS(=O)(=O)c1ccc(Cl)cc1	.	-1	.	.	-4	.
CC(CN1CCN(C)CC1)OC(=O)c1ccc(Cl)cc1 (configuration not stated)	59*	2	-0.68	47	3	26
COc1ccccc1OCCCCNCCO	-2	0	-0.26	-1	1	48
Cc1ccc(Sc2ccc(CN3CCCCC3)cc2[N+](=O)[O-])cc1	50	2	0.36	79*	4	6
COc1ccc(C(=O)/C(=C/O)N=Nc2ccc(F)cc2)cc1	4	2	-0.45	61*	0	53
SMILES	T cruzi repl	CHOP UPR activ	Dynein transport	Lmaj promast	XBP1 UPR activ	CHOP inhibitor
CCCOc1ccc(NC(=O)C2CC(=O)N/C(=N/N=C(C)/C=C/c3ccc(N(C)C)cc3)S2)cc1 (configuration not stated)	16	8	-2.9	3	-3	72*
CCOC(=O)c1sc(NC(=S)NC(=O)c2ccccc2Cl)c(C(=O)OCC)c1C	13	0	1	4	2	-1
COc1ccc2oc(=O)c(C(=O)N3CCN(C(=O)c4ccco4)CC3)cc2c1	-1	3	.	.	-6	.
c1ccc(CCCCNCC2COc3ccccc3O2)cc1 (configuration not stated)	31	1	0.98	87*	2	-5
Cc1cc(C(=O)COC(=O)c2ccc[nH]c2=O)c(C)n1C	-31	1	-0.49	-8	-1	4
COc1ccccc1NC(=O)CC(=O)CSc1nnc(-c2ccc(C)cc2)n1-c1ccccc1	10	-1	0.39	72*	-2	40
CCCC(=O)NC(c1ccc(Cl)cc1Cl)c1ccc2cccnc2c1O (configuration not stated)	64*	1	.	.	-1	.
Cc1nn(CC(=O)OCC(=O)Nc2ccccc2[N+](=O)[O-])c(C)c1[N+](=O)[O-]	-6	2	1.8	65*	4	33
CNC[C@@H]1Oc2ccc(NC(=O)Nc3cccc4ccccc34)cc2C(=O)N([C@@H](C)CO)C[C@@H]1C	.	-1	.	.	0	.
CCN(CC)S(=O)(=O)c1ccc(N2CCOCC2)c(NC(=O)C23CC4CC(CC(Cl)(C4)C2)C3)c1	32	-2	-0.91	56*	1	22
CCOc1cc(/C=N/NC(=O)c2ccc(N(C)S(=O)(=O)c3ccccc3)cc2)ccc1OC	-3	-2	.	.	3	.
O=C1c2ccccc2NC(c2ccc(-c3ccc(F)cc3)o2)N1O (configuration not stated)	.	6	.	.	0	.
CCc1ccc(C2=NN(c3ccc(S(N)(=O)=O)cc3)C(c3ccc(F)cc3)C2)cc1 (configuration not stated)	29	-1	-1	78*	12	90*
CCN1CCN(CCNC(=O)c2ccc(/C=C3/Sc4ccccc4N(Cc4cccc(Cl)c4)C3=O)cc2)CC1	61*	2	2.4	101*	15	33
Cc1sc2ncnc(NCC3CCCO3)c2c1C (configuration not stated)	-18	-4	-1	34	3	27
Cc1ccc(S(=O)(=O)c2ccc([N+](=O)[O-])cn2)cc1	67*	-10	.	.	-9	.
COCC(C)n1c(SCC(=O)NC(=O)NCc2ccccc2)nc2ccccc2c1=O (configuration not stated)	.	-1	.	.	-2	.
COC(=O)CN1C(=S)N(c2ccc(Cl)cc2)C(=O)C1CC(=O)Nc1ccccc1 (configuration not stated)	11	0	-0.95	64*	-1	42
CCCn1c(C(O)c2ccc(OC)c(OC)c2)nc2ccccc21 (configuration not stated)	1	1	.	.	-4	.
COc1cccc(OC)c1CN1CCCC(C(=O)c2ccccc2SC)C1 (configuration not stated)	52	1	-2.2	65*	-4	16
COc1ccc(-c2cc(C(=O)Nc3cc(S(=O)(=O)N4CCOCC4)ccc3N3CCOCC3)c3ccccc3n2)cc1	42	-1	0.73	65*	-6	26
Cc1nc2scc(-c3ccc(C(C)(C)C)cc3)c2c(=O)n1N	-8	1	-0.1	-2	3	76*
C=CCNC(=O)c1ccc(NC(=O)CC2SC(N3CCCC3)=NC2=O)cc1 (configuration not stated)	-10	1	.	.	0	.
